Assay outcomes from PubChem BioAssay.
hiPSC survival – enhancers of human iPSC single-cell survival | survival enhancement, % at 20 µM | hiPSC single-cell survival, ATPlite luminescence; 100% = ROCK inhibitor wells, 0% = DMSO | hit rate 0.044% among 360,000; in the data active means survival enhancement above about 18%;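 further: cells exposed to compounds for 16 hours before the ATP read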
A3G deaminase – blocks human APOBEC3G single-stranded DNA deamination; Q9HC16; inhibition, % at 20 µM; hit rate 0.28% among 330,000; recombinant A3G, ssDNA deamination FAM/TAMRA fluorescence;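 active means inhibition of at least 40% at 20 µM, with no more than 30% in the related APOBEC3A deaminase screen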;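 further: plate controls were DMSO wells with A3G for no effect and wells lacking A3G enzyme for full effect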
Target sequence (Q9HC16 whole entry, looked up): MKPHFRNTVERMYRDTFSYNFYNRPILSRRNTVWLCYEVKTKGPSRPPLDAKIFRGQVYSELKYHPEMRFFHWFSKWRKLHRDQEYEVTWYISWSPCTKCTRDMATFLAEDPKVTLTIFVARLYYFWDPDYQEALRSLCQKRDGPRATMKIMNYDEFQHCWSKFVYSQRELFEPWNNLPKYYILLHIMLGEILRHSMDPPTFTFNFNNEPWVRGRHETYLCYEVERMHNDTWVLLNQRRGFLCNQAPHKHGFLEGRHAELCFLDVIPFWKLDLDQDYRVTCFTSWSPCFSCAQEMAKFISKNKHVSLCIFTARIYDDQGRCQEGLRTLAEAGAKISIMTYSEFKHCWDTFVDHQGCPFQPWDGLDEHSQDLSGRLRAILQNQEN
PfG6PD inh – PfG6PD (Plasmodium falciparum) enzyme inhibition; PfGluPho enzyme, NADPH resazurin-diaphorase fluorescence; inhibition, % at 20 µM; hit rate 0.78% among 350,000;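 active means inhibition reaching at least a set limit at 20 µM in the primary screen, cut at about 59% in these data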;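 further: 0% = DMSO wells with substrate and 100% = DMSO wells lacking glucose-6-phosphate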
HKDC1 inhibitor – inhibitors of human hexokinase HKDC1. Q2TB90. recombinant HKDC1, G6PDH/diaphorase resazurin coupled fluorescence. inhibition, % at 20 µM. hit rate 0.16% among 340,000;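 active means inhibition above about 35% when tested at 20 µM, limit read from the data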;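 further: plate controls were DMSO wells with enzyme for no effect and DMSO wells lacking enzyme for full effect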
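Assay system: in-house recombinant HK5 (HKDC1) enzyme. Input: HKDC1 at 5 µg/mL. Medium: Tris pH 8.0 buffer with MgCl2, Tween-20, BSA, BME. Dosing: single 20 µM dose. Schedule: 90 min reaction incubation at room temperature, dark. Signal: resazurin-to-resorufin fluorescence via G6PDH and diaphorase coupling, 525/613 nm. Controls: DMSO-enzyme wells negative, buffer-substituted wells positive.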
APOBEC3A inh – blocks human APOBEC3A ssDNA deamination. hit rate 0.41% among 330,000. inhibition, % at 20 µM. P31941. recombinant A3A, FAM/TAMRA ssDNA deamination fluorescence;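 active means at least 40% inhibition at 20 µM here, with at most 30% in a related deaminase screen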;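 further: plate controls were A3A with DMSO for no effect and wells lacking A3A enzyme for full effect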
PfGluPho conf – confirmation of Plasmodium falciparum G6PD inhibitors. shares compounds with PfG6PD inh. hit rate 34% among 2,400. recombinant PfGluPho, NADPH-diaphorase-resazurin fluorescence. inhibition, % at 20 µM. AID 504753;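 active means inhibition of at least 50% at 20 µM in any single replicate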;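 further: 0% = DMSO with substrate and 100% = DMSO lacking glucose-6-phosphate substrate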
Diaph ctr 10uM – counter-screen for P. falciparum G6PD inhibitors: diaphorase inhibitors, oxidizers. shares compounds with PfG6PD inh. diaphorase-coupled resazurin reduction, fluorescence, NADPH 10 uM. inhibition, % at 20 µM. hit rate 39% among 820;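 active means average inhibition reaching 50% or more with the compound at 20 µM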;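 further: resorufin red fluorescence formed as diaphorase reduces resazurin using NADPH; 0% = DMSO with enzyme and 100% = DMSO without enzyme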
Diaphorase 30uM – inhibits diaphorase or oxidizes, flagging false PfG6PD hits. shares compounds with PfG6PD inh. Diaphorase/resazurin coupled assay, resorufin fluorescence, 30 uM NADPH. hit rate 29% among 820. inhibition, % at 20 µM;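 active means inhibition averaging 50% or more, tested at 20 µM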;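 further: 0% = DMSO with enzyme and 100% = DMSO wells lacking diaphorase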
* = called active by the depositor; . = no result shown. Rows were chosen to be rich in hits. Some 1.4% of all compounds tested hit in one or more screens of this group.

SMILES	hiPSC survival	A3G deaminase	PfG6PD inh	HKDC1 inhibitor	APOBEC3A inh	PfGluPho conf	others
Cc1cc2ncn(/N=C/c3ccc(-c4ccccc4)o3)c2cc1C	-0.6	-11.7	73.0*	7.1	-3.0	-23.0
CC(Nc1cc(N2CCN(S(=O)(=O)N(C)C)CC2)ccc1[N+](=O)[O-])c1ccccc1 (stereo not drawn)	0.3	-10.8	88.2*	-0.2	-3.0	23.5
Cc1ccc(C(=O)NC(=S)Nc2ccc(-c3ccc(CO)o3)cc2)cc1	-4.1	2.4	6.7	-11.4	2.0	.
CSc1nc2c(=S)[nH]c(=S)[nH]c2s1	0.1	.	.	.	.	.
COC(=O)[C@]12CCCCC=C1N(CCC1=CCCCC1)C(=O)[C@H](CC(=O)NCCCCc1ccccc1)C2	-0.1	.	.	.	.	.
CCc1ccc(CNc2ccc(O)cc2)cc1	-4.4	2.1	84.9*	23.7	0.0	42.6
Cc1ccc(C(=O)NC(CCc2ccccc2)C(=O)O)cc1 (stereo not drawn)	1.5	-2.8	-6.7	1.1	0.2	.
O=C(COc1ccc2c(c1)oc(=O)c1ccccc12)NCC1CCC(C(=O)O)CC1 (stereo not drawn)	0.4	-3.5	4.5	3.0	-3.7	.
O=C(OCC(=O)N1CCCC1)c1cc(Cl)ccc1[N+](=O)[O-]	-0.4	-7.9	-15.6	-5.4	-2.2	.
CCOc1cccc(-c2c(C(=O)N/N=C/c3sccc3C)nnn2-c2nonc2N)c1	-0.1	-5.9	86.7*	5.1	-2.0	31.5
Cc1ccc(S(=O)(=O)Nc2ccccc2N2CCCCC2)cc1	5.8	-7.9	95.3*	1.8	-5.4	34.8
COCC(=O)N/N=C/c1ccc(Sc2nc3ccccc3s2)o1	-2.3	2.0	59.5*	1.3	0.5	21.1
O=C(c1cccc(-n2cccc2)c1)N1CCN(S(=O)(=O)c2c(F)cccc2F)CC1	0.0	-1.3	4.9	-0.5	11.3	.
O=C(O)c1cc(-c2ccc(-c3ccc(F)cc3)o2)nc2ccccc12	-0.4	30.2	93.3*	3.7	2.9	35.0
COc1ccccc1-c1ccc([C@@H]2C[C@H]3[C@H](CON3C)CN2C(=O)c2ccco2)cc1	0.9	.	17.6	.	.	.
O=C(O)CSc1nc2ccccc2o1	1.0	-5.3	-14.3	6.1	-0.9	.
COc1ccc(CCn2c(=O)c3cccnc3n(Cc3cccc([N+](=O)[O-])c3)c2=O)cc1OC	0.4	-6.7	4.9	-5.5	-2.2	.
Cc1cc(OCCSc2nnc(-c3cccs3)n2C)ccc1Cl	-3.1	-1.1	70.4*	5.3	-1.1	21.6
COc1ccccc1-n1cc([C@@H]2C[C@H]3CN(c4ccccc4)C(=O)[C@]34CCCN24)cn1	-1.3	-0.4	14.4	-14.0	0.0	.
O=C1SC(SC(=Nc2ccccc2)Nc2ccccc2)C(=O)N1c1ccccc1 (stereo not drawn)	-1.6	-3.4	59.9*	-8.5	-0.4	19.0
Cc1ccc2cc(C)c(Sc3nnnn3-c3ccccc3)nc2c1	0.1	.	9.4	-6.7	.	.
Cc1ccc(Nc2cc(C)nc(N3CCOCC3)n2)cc1	0.2	-6.8	61.3*	0.5	-4.0	11.8
CC(C)CS(=O)(=O)C1=NN2C(=N)/C(=C\c3ccc(OC(=O)c4ccco4)cc3)C(=O)N=C2S1	-0.4	-1.1	-35.1	15.0	-1.7	.
Cc1no[n+]([O-])c1COc1cccc(/C=C2\N=C(c3ccccc3)OC2=O)c1	1.4	-9.4	-4.5	9.3	-1.8	.
CCN(CCCNC(=O)Cn1ncc2c([nH]c3ccc(C)cc32)c1=O)c1ccccc1	0.0	-5.6	-17.6	-7.3	-3.3	.
CC1=CC(=Nc2c(C)n(C)n(-c3ccccc3)c2=O)C=CC1=O	.	14.5	.	.	-3.8	.
COc1cccc(C(=O)Nc2ccc(NC(=O)c3ccco3)c(Cl)c2)c1	0.2	-9.4	69.7*	-5.1	-3.3	12.7
Cn1c(=O)[nH]c(=O)c2c1nc(SCCN1CCCCC1)n2CCCc1ccccc1	0.8	38.3	76.8*	0.0	-1.0	62.7*	Diaph ctr 10uM=6.2;Diaphorase 30uM=-5.2
